Source: PubChem BioAssay (Broad Institute)
PAX8 inh HTS: PAX8 transcriptional activity inhibition; inhibition, % at 12.6 µM; RMG-I TPO-luciferase reporter, SteadyGlo, 24 h; 360,000 compounds, 1.2% hits;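 active = mean replicate inhibition at least 60% with every replicate also reaching 60%; inconclusive = only one of the two criteria is met; inactive = mean below 60% and not all replicates reaching 60%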;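 also: luciferase light reporting Pax8 driven TPO promoter activity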
FGF22 binding: FGF22 (human) thermal shift binding; Q9HCT0; recombinant FGF22 thermal shift, SYPRO orange fluorescence; percent of sucrose octasulfate shift, DMSO zero; activity (Tm shift, normalised), % at 9.99 µM; 340,000 compounds, 1.5% hits;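 active = mean Tm shift, scaled 0 neutral to 100 positive control, at about 1.3% or above, every replicate too, limit read from the data; inconclusive = no clear call, values can overlap the other calls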
Target sequence (Q9HCT0 whole entry, looked up): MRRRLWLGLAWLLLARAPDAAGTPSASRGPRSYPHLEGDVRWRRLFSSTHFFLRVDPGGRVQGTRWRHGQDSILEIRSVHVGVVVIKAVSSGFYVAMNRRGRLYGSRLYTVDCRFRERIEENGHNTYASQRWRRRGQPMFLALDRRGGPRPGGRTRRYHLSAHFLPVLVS
Env fusion inh: blocks HIV Env-driven cell-cell fusion; HeLa-JRFL Env/CEM21 cell fusion, luciferase; inhibition, % at 12.3 µM; 360,000 compounds, 1.1% hits;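 active = mean replicate inhibition score of at least 50 and every replicate individually at or above 50; inconclusive = only one of the two criteria met; inactive = mean below 50 and not all replicates reaching 50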
FN deposit inh: fibronectin deposition inhibition. inhibition, % at 12.6 µM. AH1F fibroblasts, Alexa488-fibronectin deposition fluorescence, overnight. 350,000 compounds, 0.086% hits;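 active = mean inhibition across replicates of 30% or more, regardless of how many single replicates reach that level; inconclusive = mean under 30% yet at least half of replicates reach 30%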
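Assay system: AH1F fibroblasts assembling fluorescent fibronectin matrix; Amount: 10000 AH1F cells per well; Buffer or medium: DMEM, 2% serum; Probe or stimulus: Alexa488-fibronectin, 24 nM final in well; Doses: single compound dose, delivered by pin transfer; Incubation: 1 h adhesion, overnight exposure; Measured by: fluorescence 485/525 nm; Read-out: fibronectin deposition inhibition.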
EWS-Fli inh: EWS/Fli transcriptional activity inhibition; A673 NR0B1-luciferase reporter, viability-normalised; inhibition, % at 12.6 µM; 350,000 compounds, 0.67% hits; AID 651661;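 active = mean inhibition of at least 50% after viability correction, with every replicate also passing that limit; inconclusive = mean reaches 50% but only one of two replicates passes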;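 also: firefly luciferase signal divided by Alamar Blue viability fluorescence both relative to DMSO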
PGC1a acetyl inh: PGC1a acetylation modulation, inhibitor mode; U2OS PGC1a acetylation, AlphaScreen anti-acetyl-lysine; with virally co-expressed GCN5 acetyltransferase; AID 651687; 350,000 compounds, 0.17% hits; inhibition, % at 15.6 µM;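 active = every replicate shows inhibition of at least 40%; inconclusive = mean inhibition at least 40% but some replicate below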
Numbers stand for hits; 0 = inactive; ? = inconclusive; - = no result shown; [ ] = remark or other dose. Sampled rows, rich in hits. Any-hit rate of the full collection: about 3.1%.

SMILES	PAX8 inh HTS	FGF22 binding	Env fusion inh	FN deposit inh	EWS-Fli inh	PGC1a acetyl inh
Cc1cccc(Nc2nc(-c3c(C)nc4ccccn34)cs2)c1	-	-	92	0	-	0
Cc1nc2cc(NC(=O)CCS(=O)(=O)c3ccccc3)ccc2s1	0	44	0	0	0	0
Cc1ccccc1S(=O)(=O)N1CC(=O)N2[C@H](C1)[C@H](c1ccc(C#CC3CC3)cc1)[C@@H]2CO	0	-	-	-	0	0
C[C@H](CO)N1C[C@H](C)[C@H](CN(C)S(=O)(=O)c2ccc(Cl)cc2)OCCCC[C@H](C)Oc2ccc(NS(=O)(=O)c3ccccc3)cc2C1=O	72	0	0	0	0	0
COc1ccc(-n2nnnc2SCC(=O)NC2CC2)cc1	75	0	-	0	0	-
COCCCNC(=S)N1CCN(c2nc(C)nc3sc4c(c23)CCCC4)CC1	0	0	0	0	0	-
COc1ccc(CCC(=O)O)c(C(CC(=O)O)C(=O)O)c1OS(=O)(=O)c1ccc(C)cc1 (centres undefined)	0	1.6	0	0	0	0
Cn1c(=N)n(CC(=O)c2ccc(F)cc2)c2ccccc21	0	0	0	0	78	0
Cc1cccc(N=C2NN=C(c3c(C)[nH]c4ccccc34)CS2)c1	74.2	0	0	0	0	0
N#C[C@@H]1[C@H](c2ccc(C#CC3CCCC3)cc2)[C@H](CO)N1C(=O)Nc1ccc(F)cc1	85	0	0	0	0	0
O=C(Cc1cccs1)N(Cc1ccco1)C1(C(=O)NC2CCCCC2)CCCCC1	0	-	73.1	0	-	0
CCC(C)(C)C1CCc2[nH]nc(C(=O)NC3CCCC3)c2C1 (centres undefined)	0	0	0	0	0	0
COc1ccccc1C(=O)Nc1ccc2c(c1)OC[C@@H](C)NC[C@@H](C)[C@@H](OC)CN(C)C2=O	0	-	0	0	0	0
C[C@@H]1CCCCO[C@@H](CN(C)Cc2ccc(Cl)c(Cl)c2)[C@@H](C)CN([C@H](C)CO)C(=O)c2cc(NC(=O)Nc3ccc(F)cc3)ccc2O1	0	0	0	-	0	0
Cc1ccc(-c2cnc3c(Nc4cccc(OC(F)(F)C(F)F)c4)nccn23)cc1	0	0	61	0	0	-
O=C(CSc1nnc(-c2ccccc2O)n1-c1ccccc1)Nc1cccc(C(=O)O)c1	0	43	0	0	0	0
O=C(NCc1ccncc1)c1cccc(S(=O)(=O)NCc2ccccc2)c1	0	0	0	-	0	0
CO[C@H]1CN(C)C(=O)c2cc(NS(C)(=O)=O)ccc2OC[C@@H](C)N(C(=O)CN(C)C)C[C@H]1C	-	0	0	0	0	0
C[C@@H]1CN([C@H](C)CO)C(=O)Cc2cc(NS(=O)(=O)c3cccs3)ccc2O[C@@H]1CN(C)S(=O)(=O)c1ccccc1	0	0	0	-	0	0
Cc1ccc(-c2ccc(C3[C@H]4CNC[C@@H]3N4S(=O)(=O)c3ccc(C)cc3)cc2)cc1 (some centres undefined)	0	0	-	0	0	0
O=C(NNc1nc2c(F)cccc2s1)C1COc2ccccc2O1 (centres undefined)	0	0	0	0	0	-
O=C(C[C@@H]1CC[C@H](NC(=O)Nc2ccc(F)cc2)[C@@H](CO)O1)NCCN1CCCC1	0	0	0	0	0	0
CN1CCN(C(=O)C[C@@H]2C[C@H]3c4cc(NC(=O)C5CCOCC5)ccc4O[C@H]3[C@H](CO)O2)CC1	0	-	0	0	0	0
CN1CCN(C(=O)C[C@@H]2CC[C@H]3[C@@H](COC[C@@H](O)CN3Cc3cccc(F)c3)O2)CC1	0	0	0	0	0	0
COc1ccccc1N/N=C/c1ccc2c(c1)OCO2	0	44	0	0	0	-
SMILES	PAX8 inh HTS	FGF22 binding	Env fusion inh	FN deposit inh	EWS-Fli inh	PGC1a acetyl inh
CCCN(CCC)C(=O)CSc1nc2ccccc2c(=O)n1C1CCCC1	-	-	65.2	0	-	-
CC(N=C1CC(C)(C)CC(=O)/C1=C(/O)CCCN1C(=O)c2ccccc2C1=O)C(=O)O (centres undefined)	0	42.9	0	0	0	0
CO[C@@H]1CN(C)C(=O)c2cc(NC(=O)C3CC3)ccc2OC[C@@H](C)N(C(=O)CN2CCOCC2)C[C@H]1C	0	0	0	0	0	0
C#CCn1c(=O)c2c(ncn2C)n(C)c1=O	0	0	71.7	0	0	0
Cc1ccccc1C(=O)N1CCN(c2ccc(NC(=O)c3cccnc3)cc2)CC1	0	0	0	-	0	0
CCCC#Cc1ccc([C@H]2[C@H]3CN(S(=O)(=O)Cc4ccccc4)CCCCN3[C@H]2CO)cc1	106	0	-	-	0	0
Cc1cccc2sc(NC(=O)CN3C(=O)C4CC=CCC4C3=O)nc12 (centres undefined)	0	44	0	0	0	0
CC1(C)CCC(=O)N2CC[C@H]3C[C@H](OC(=O)Nc4ccc5c(c4)OCO5)C[C@@H]1[C@H]32	0	0	-	0	0	0
O=C(Nc1c2c(nc3ccccc13)CCCC2)c1ccccc1Cl	0	44.0	0	0	0	0
C[C@H](CO)N1C[C@H](C)[C@H](CN(C)Cc2ccccc2)OCCCC[C@H](C)Oc2ccc(NC(=O)Nc3cccc4ccccc34)cc2C1=O	0	0	114[16.7 µM]	0	0	0
COc1ccc2nc(N/C(N)=N/C(=S)Nc3ccccc3)nc(C)c2c1	0	4.1	0	0	0	0
CC[C@]12c3[nH]c4ccc(Cl)cc4c3CCN1C(=O)[C@@H](CC(=O)NC/C=C(\C)CCC=C(C)C)C[C@@H]2C(=O)N1CCN(C(=O)c2ccco2)CC1	81.6	0	0	0	0	0
O=C(NC1CCCCC1)C(c1ccccc1F)n1c(=O)c(-c2ccco2)nc2ccccc21 (centres undefined)	0	0	59	0	0	-
C[C@@H]1CCCCO[C@H](CN(C)C(=O)Nc2ccccc2)[C@@H](C)CN([C@@H](C)CO)C(=O)c2cc(NC(=O)c3ccncc3)ccc2O1	0	-	0	0	0	0
COCC(=O)NC[C@@H]1[C@@H](c2ccccc2)[C@@H](CO)N1C(C)=O	0	0	-	0	0	0
C[C@@H]1CN([C@H](C)CO)C(=O)CCCn2cc(nn2)CO[C@@H]1CN(C)Cc1cccc(O)c1	-	0	0	0	0	0
CNc1ccc(Br)cc(C(=O)/C=C/c2ccc(Cl)cc2Cl)c1=O	66	0	0	0	0	-
Nc1c(Br)cc(Br)c2c1C(=O)c1c(cccc1S(=O)(=O)O)C2=O	0	44	0	0	0	0
CC(C)c1cn(CC[C@@H]2CC[C@H](NC(=O)C3CCC3)[C@H](CO)O2)nn1	0	0	0	-	0	0
COc1cc(/C=C2\CCC(C3CCCC3)C2=O)cc(OC)c1OC (centres undefined)	0	0	0	0	0	-
O=C1/C(=C/c2ccc3c(c2)OCO3)SC(=S)N1CCC(=O)N(CCO)c1ccccc1	0	0	0	0	0	-
CS(=O)(=O)c1ccc2nc(NC(=O)CCS(=O)(=O)c3ccccc3)sc2c1	0	0	0	0	0	0
CC(=O)Nc1ccc2c(c1)C(=O)N(C)[C@H]1CC[C@H](CC(=O)Nc3cccc(Cl)c3)O[C@@H]1CO2	0	0	0	-	0	0
COc1ccccc1NC(=O)N(C)C[C@@H]1Oc2ncc(C#CC(C)C)cc2C(=O)N([C@H](C)CO)C[C@H]1C	0	-	-	0	0	0
O=C(Nc1nc2cc3c(cc2s1)OCCO3)c1cccc(N2C(=O)CCC2=O)c1	0	0	0	0	0	-
